Test results: ChEMBL document CHEMBL1926558, “Searching for the Multi-Target-Directed Ligands against Alzheimer's disease: discovery of quinoxaline-based hybrid compounds with AChE, H₃R and BACE 1 inhibitory activities” (Bioorg Med Chem, 2011)
Several values for one entry are separate records, joined by “and”; a condition that tells them apart may be missing. Equal entries are not always repeated. Activity calls are given as the source filed them. No cut-off for these calls is given here.

Tests used:
[1] = biological target: T1, Acetylcholinesterase (Rattus norvegicus, UniProt P37136); test: Inhibition of AChE in rat cortex homogenates using acetylthiocholine iodide as substrate after 15 mins by Ellman's method
T1 sequence (P37136 whole entry): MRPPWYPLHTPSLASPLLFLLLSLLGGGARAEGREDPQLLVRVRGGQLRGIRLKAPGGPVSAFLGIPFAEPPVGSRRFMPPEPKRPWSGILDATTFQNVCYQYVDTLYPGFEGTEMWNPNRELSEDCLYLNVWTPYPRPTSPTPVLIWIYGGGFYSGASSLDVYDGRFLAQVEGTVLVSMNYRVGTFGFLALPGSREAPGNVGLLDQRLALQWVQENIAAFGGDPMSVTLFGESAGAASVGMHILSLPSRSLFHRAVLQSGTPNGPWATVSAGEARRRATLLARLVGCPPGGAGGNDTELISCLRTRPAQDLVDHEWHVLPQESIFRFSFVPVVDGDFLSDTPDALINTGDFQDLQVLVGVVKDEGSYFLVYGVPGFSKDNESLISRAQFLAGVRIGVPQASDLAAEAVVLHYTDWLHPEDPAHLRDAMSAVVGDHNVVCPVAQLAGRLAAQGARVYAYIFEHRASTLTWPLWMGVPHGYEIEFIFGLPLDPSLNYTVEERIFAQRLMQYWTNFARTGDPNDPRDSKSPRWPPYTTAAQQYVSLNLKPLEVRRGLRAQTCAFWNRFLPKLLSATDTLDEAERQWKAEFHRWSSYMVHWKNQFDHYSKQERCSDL

[2] = biological target: T2, Histamine H3 receptor (Homo sapiens, UniProt Q9Y5N1); test: Inverse agonist activity at histamine H3 receptor expressed in HEK293 cells co-transfected with pCRE-Luc gene assessed as inhibition of forskolin/histamine-induced cAMP accumulation after 5 hrs by luciferase reporter gene assay; assay type: functional, cell-based
T2 sequence (Q9Y5N1 whole entry): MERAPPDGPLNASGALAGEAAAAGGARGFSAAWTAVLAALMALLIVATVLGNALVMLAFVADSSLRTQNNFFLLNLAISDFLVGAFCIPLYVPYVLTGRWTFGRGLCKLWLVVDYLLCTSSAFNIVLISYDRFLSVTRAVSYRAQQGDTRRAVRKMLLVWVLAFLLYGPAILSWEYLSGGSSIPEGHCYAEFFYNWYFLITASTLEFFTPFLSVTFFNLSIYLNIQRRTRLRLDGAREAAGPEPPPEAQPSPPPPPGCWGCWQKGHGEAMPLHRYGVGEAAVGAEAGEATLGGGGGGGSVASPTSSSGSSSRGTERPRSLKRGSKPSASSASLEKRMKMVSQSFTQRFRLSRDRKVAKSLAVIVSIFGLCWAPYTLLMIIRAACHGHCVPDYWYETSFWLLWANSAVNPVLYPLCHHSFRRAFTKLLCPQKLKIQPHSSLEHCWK

[3] = biological target: T2, Histamine H3 receptor; test: Antagonist activity at histamine H3 receptor expressed in HEK293 cells co-transfected with pCRE-Luc gene assessed as inhibition of forskolin/histamine-induced cAMP accumulation after 5 hrs by luciferase reporter gene assay; assay type: functional, cell-based
[4] = biological target: T3, Histamine H4 receptor (Homo sapiens, UniProt Q9H3N8); test: Antagonist activity at histamine H4 receptor expressed in HEK293 cells co-transfected with pCRE-Luc gene assessed as inhibition of forskolin/histamine-induced cAMP accumulation after 5 hrs by luciferase reporter gene assay; assay type: functional, cell-based
T3 sequence (Q9H3N8 whole entry): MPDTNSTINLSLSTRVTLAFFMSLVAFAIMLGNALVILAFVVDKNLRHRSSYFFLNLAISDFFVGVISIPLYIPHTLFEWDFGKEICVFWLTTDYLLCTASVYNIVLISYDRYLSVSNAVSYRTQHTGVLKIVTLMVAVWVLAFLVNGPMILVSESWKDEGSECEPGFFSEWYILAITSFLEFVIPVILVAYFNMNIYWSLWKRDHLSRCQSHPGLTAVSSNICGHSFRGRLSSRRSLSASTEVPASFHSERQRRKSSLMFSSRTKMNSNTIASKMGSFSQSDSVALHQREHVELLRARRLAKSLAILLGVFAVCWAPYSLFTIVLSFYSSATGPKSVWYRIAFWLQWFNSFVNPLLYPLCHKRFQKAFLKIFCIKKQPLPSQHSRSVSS

[5] = biological target: Histamine H2 receptor (Homo sapiens) (UniProt P25021); test: Antagonist activity at histamine H2 receptor expressed in HEK293 cells co-transfected with pCRE-Luc gene assessed as inhibition of forskolin/histamine-induced cAMP accumulation at 1 uM after 5 hrs by luciferase reporter gene assay; assay type: functional, cell-based
Chain of Histamine H2 receptor (Homo sapiens) (P25021 whole entry): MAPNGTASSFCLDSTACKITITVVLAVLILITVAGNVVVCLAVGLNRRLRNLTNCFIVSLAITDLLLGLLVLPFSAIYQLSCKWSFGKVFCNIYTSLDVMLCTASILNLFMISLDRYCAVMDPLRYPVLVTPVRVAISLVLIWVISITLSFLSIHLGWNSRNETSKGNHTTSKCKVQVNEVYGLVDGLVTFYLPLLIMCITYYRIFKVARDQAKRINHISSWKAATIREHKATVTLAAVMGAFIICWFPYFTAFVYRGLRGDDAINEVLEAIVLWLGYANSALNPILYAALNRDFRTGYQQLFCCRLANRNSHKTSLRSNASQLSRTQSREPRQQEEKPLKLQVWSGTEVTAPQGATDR
Summary of the method: (§1)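 HEK-293 cells stably expressing H1R or H2R were grown in DMEM with 10% FBS and penicillin/streptomycin at 37 °C under 5% CO2. Transfectants were selected with 800 µg/mL G418. cAMP accumulation was induced by 1 µM histamine with test compound present and read out by CRE-luciferase transcription.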

[6] = biological target: Histamine H1 receptor (Homo sapiens) (UniProt P35367); test: Antagonist activity at histamine H1 receptor expressed in HEK293 cells co-transfected with pCRE-Luc gene assessed as inhibition of forskolin/histamine-induced cAMP accumulation at 1 uM after 5 hrs by luciferase reporter gene assay; assay type: functional, cell-based; summary of the method: as §1
Chain of Histamine H1 receptor (Homo sapiens) (P35367 whole entry): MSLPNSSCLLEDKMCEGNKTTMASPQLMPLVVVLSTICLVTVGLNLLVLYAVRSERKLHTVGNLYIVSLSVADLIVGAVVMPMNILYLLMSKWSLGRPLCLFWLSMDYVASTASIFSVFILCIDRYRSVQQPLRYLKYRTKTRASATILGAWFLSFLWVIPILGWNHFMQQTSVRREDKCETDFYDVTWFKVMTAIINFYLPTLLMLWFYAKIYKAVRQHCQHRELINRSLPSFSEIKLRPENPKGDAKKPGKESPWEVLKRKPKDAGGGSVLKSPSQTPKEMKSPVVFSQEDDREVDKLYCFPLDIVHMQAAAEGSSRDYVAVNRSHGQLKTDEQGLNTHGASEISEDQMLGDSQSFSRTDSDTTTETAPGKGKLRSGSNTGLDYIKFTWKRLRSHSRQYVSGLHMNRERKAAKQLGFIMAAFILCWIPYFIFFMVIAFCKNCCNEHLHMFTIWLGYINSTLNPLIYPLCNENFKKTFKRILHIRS

[7] = biological target: T3, Histamine H4 receptor; test: Antagonist activity at histamine H4 receptor expressed in HEK293 cells co-transfected with pCRE-Luc gene assessed as inhibition of forskolin/histamine-induced cAMP accumulation at 1 uM after 5 hrs by luciferase reporter gene assay; assay type: functional, cell-based
[8] = biological target: T2, Histamine H3 receptor; test: Antagonist activity at histamine H3 receptor expressed in HEK293 cells co-transfected with pCRE-Luc gene assessed as inhibition of forskolin/histamine-induced cAMP accumulation at 1 uM after 5 hrs by luciferase reporter gene assay; assay type: functional, cell-based
[9] = biological target: Acetylcholinesterase (Homo sapiens, UniProt P22303)
Chain of Acetylcholinesterase (Homo sapiens, UniProt P22303) (P22303 whole entry): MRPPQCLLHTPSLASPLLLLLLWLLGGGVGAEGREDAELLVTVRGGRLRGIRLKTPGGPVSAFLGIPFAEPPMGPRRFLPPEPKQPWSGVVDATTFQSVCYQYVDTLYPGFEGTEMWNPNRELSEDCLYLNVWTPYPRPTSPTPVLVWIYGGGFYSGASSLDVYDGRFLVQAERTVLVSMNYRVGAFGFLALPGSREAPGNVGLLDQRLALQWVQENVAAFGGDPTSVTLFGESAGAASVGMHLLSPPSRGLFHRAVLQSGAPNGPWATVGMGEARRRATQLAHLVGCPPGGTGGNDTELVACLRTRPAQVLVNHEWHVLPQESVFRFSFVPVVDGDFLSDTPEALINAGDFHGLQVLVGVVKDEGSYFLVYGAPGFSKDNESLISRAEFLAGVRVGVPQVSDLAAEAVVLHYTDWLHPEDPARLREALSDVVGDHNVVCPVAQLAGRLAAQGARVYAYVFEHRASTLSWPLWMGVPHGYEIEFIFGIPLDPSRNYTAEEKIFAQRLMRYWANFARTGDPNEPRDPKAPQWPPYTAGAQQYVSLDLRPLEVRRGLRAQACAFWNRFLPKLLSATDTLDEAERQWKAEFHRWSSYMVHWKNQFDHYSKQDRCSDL

SMILES: Nc1nc2ccccc2nc1C(=O)Nc1ccc(CN2CCCCC2)cc1
- IC50 ([1]; read-out: IC50): 892 nM
- IC50 ([2]; hek293): Not Active

SMILES: Nc1nc2ccccc2nc1NC(=O)c1ccc(CN2CCCCC2)cc1 [listing 1 of 3 here]
- IC50 [3]: 280 nM
- IC50 [4]: > 10000 nM
- IC50 ([1]; read-out: IC50): 483 nM
- IC50 ([2]; read-out: IC50): 189 nM

SMILES: Nc1nc2ccccc2nc1NCC(=O)Nc1ccc(CN2CCCC2)cc1
- IC50 ([1]; read-out: IC50): 1170 nM
- IC50 ([2]; hek293): Not Active

SMILES: Nc1nc2ccccc2nc1CNc1ccc(CN2CCCCC2)cc1
- IC50 [3]: 130 nM
- inhibition [5]: inactive
- inhibition [6]: inactive
- inhibition [7]: Active
- IC50 [1]: Not Active
- IC50 ([2]; hek293): Not Active

SMILES: Nc1nc2ccccc2nc1C(=O)NC1CCN(Cc2ccccc2)CC1
- IC50 [1]: Not Active
- IC50 ([2]; hek293): Not Active

SMILES: Nc1nc2ccccc2nc1NCCCOc1ccc(CN2CCCCC2)cc1
- IC50 ([1]; read-out: IC50): 1930 nM
- IC50 ([2]; hek293): Not Active

SMILES: Nc1nc2ccccc2nc1C(=O)Nc1ccc(CN2CCCC2)cc1
- IC50 [3]: 260 nM
- inhibition [5]: inactive
- inhibition [6]: inactive
- inhibition [7]: Active
- inhibition [8]: 72.8%
- IC50 ([1]; read-out: IC50): 1500 nM
- IC50 ([2]; read-out: IC50): 378 nM

SMILES: Nc1nc2ccccc2nc1NCC(=O)Nc1ccc(CN2CCCCC2)cc1
- IC50 ([1]; read-out: IC50): 1160 nM
- IC50 ([2]; hek293): Not Active

SMILES: Nc1nc2ccccc2nc1NCC(=O)NC1CCN(Cc2ccccc2)CC1
- inhibition [8]: 4.5%
- IC50 ([1]; read-out: IC50): 1330 nM
- IC50 ([2]; hek293): Not Active

SMILES: CN1CCN(Cc2ccc(OCCNc3nc4ccccc4nc3N)cc2)CC1
- IC50 [1]: Not Active
- IC50 ([2]; hek293): Not Active

SMILES: Nc1nc2ccccc2nc1NC(=O)C1CCN(Cc2ccccc2)CC1
- IC50 [1]: Not Active
- IC50 ([2]; hek293): Not Active

SMILES: Nc1nc2ccccc2nc1NC(=O)c1ccc(CN2CCCCC2)cc1 [listing 2 of 3 here]
- IC50 [3]: 511 nM
- IC50 ([4]; hek293): > 10000 nM
- IC50 ([1]; read-out: IC50): 313 nM
- IC50 ([2]; read-out: IC50): 171 nM

SMILES: COc1cc2c(cc1OC)C(=O)C(Oc1ccc(CN3CCCC3)cc1)C2 (stereo not given)
- IC50 [9]: 50 nM

SMILES: Nc1nc2ccccc2nc1NC(=O)c1ccc(CN2CCCCC2)cc1 [listing 3 of 3 here]
- inhibition [5]: inactive
- inhibition [6]: inactive
- inhibition [7]: Active
- inhibition [8]: 74.4% and 65.3%

SMILES: Cl.Nc1nc2ccccc2nc1NC(=O)c1ccc(CN2CCCC2)cc1
- inhibition [8]: 0.8%
- IC50 [1]: Not Active
- IC50 ([2]; hek293): Not Active

SMILES: Nc1nc2ccccc2nc1/N=C/c1ccc(CN2CCCCC2)cc1
- IC50 ([1]; read-out: IC50): 748 nM
- IC50 ([2]; hek293): Not Active

SMILES: S=C(NC1CCCCC1)N1CCC(c2cnc[nH]2)CC1 [THIOPERAMIDE]
- inhibition [5]: inactive
- inhibition [6]: inactive
- IC50 ([2]; hek293): Not Active

SMILES: Nc1nc2ccccc2nc1NCc1ccc(CN2CCCCC2)cc1
- IC50 ([1]; read-out: IC50): 476 nM
- IC50 ([2]; hek293): Not Active

SMILES: CCN(CC)Cc1ccc(OCCNc2nc3ccccc3nc2N)cc1
- IC50 [3]: 182 nM
- inhibition [5]: inactive
- inhibition [6]: inactive
- inhibition [7]: Active
- IC50 ([1]; read-out: IC50): 3870 nM
- IC50 ([2]; hek293): Not Active

SMILES: Nc1nc2ccccc2nc1NCCOc1ccc(CN2CCCCC2)cc1
- IC50 [3]: 52.4 nM
- inhibition [5]: inactive
- inhibition [6]: inactive
- inhibition [7]: Active
- IC50 ([1]; read-out: IC50): 1600 nM
- IC50 ([2]; hek293): Not Active
